# Assay outcomes from PubChem.
# In the library only some 5.8% were active in any assay of this set; here they are far more common.
# T cruzi growth-1 – blocks T. cruzi growth in NIH3T3 culture; T. cruzi beta-gal in NIH3T3, GalScreen luminescence, 90 h; inhibition, % at 8.34 µM; actives 5.9% (n = 77,000);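 active = mean inhibition above about 93%, with at least 55% of replicates each passing it, limit read from the data, passing the limit was not always enough; inconclusive = only one of those two conditions holds; inactive = neither condition holds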
# IDH1 mut inh – inhibitors of human IDH1 R132H; AID 624101; actives 0.18% (n = 70,000); inhibition, % at 10 µM; IDH1 R132H reductase, diaphorase/resazurin fluorescence, 60 min; O75874; in the data active = inhibition above about 34%; inconclusive = no clear call, values can overlap the other calls; inactive = below about 11%;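 also: 0% = DMSO and 100% = no enzyme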
# Target sequence (O75874 whole entry R132H): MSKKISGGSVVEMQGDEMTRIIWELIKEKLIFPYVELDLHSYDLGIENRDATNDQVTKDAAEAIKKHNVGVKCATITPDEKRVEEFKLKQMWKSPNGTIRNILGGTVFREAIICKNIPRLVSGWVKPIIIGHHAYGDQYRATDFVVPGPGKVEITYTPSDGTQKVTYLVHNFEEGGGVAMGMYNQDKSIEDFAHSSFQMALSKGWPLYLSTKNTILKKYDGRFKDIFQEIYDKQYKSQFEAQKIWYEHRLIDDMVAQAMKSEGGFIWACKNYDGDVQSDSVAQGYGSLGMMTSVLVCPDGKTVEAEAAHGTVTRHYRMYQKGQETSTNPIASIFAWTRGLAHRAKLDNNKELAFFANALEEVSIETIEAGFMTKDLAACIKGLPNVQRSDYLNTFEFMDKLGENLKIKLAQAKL
# Pf Dd2 growth – P. falciparum Dd2 growth inhibition. SYBR Green, 72 h; stronger effect = lower value. activity change, % at 10 µM. actives 2.3% (n = 94,000). AID 1159554; in the data active = activity change below about -80%; inconclusive = no clear call, values can overlap the other calls
# KDM4C inh – blocks human GASC-1 (KDM4C) demethylase activity; inhibition, % at 12.5 µM; AID 720574; actives 0.15% (n = 96,000); Q9H3R0; GST-KDM4C 2-372, H3K9me3 peptide, LANCE TR-FRET;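 active = mean replicate inhibition above about 25%, with at least 55% of replicates also reaching it, limit read from the data, passing the limit was not always enough; inconclusive = only one of those two conditions met; inactive = neither condition met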
#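 Compound: one test concentration per compound; Material: GST-GASC-1 enzyme fragment 2-372; Amount: GASC-1 enzyme at 10 nM final in reaction; Also added: H3K9me3 peptide substrate, Fe(II), 2-oxoglutarate; Technique: LANCE TR-FRET; Times: 30 min demethylation and 1 h detection at room temperature.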
# T cruzi growth-2 – inhibitors of T. cruzi proliferation | AID 651739 | inhibition, % at 8.35 µM | T. cruzi beta-gal in NIH3T3, GalScreen luminescence, 90 h | actives 72% (n = 5,600) | shares compounds with T cruzi growth-1;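 active = mean replicate inhibition above about 95% and at least 55% of replicates individually reaching it, limit read from the data; inconclusive = only one of the two criteria is met; inactive = neither criterion is met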
# T cruzi growth-3 – inhibitors of T. cruzi proliferation; inhibition, % at 2.09 µM; AID 651740; actives 21% (n = 5,600); T. cruzi beta-gal in NIH3T3, GalScreen luminescence, 90 h; shares compounds with T cruzi growth-1;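 active = mean inhibition above about 95%, with at least 55% of replicates also reaching it, limit read from the data; inconclusive = meets just one of the two conditions; inactive = meets neither condition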;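 also: plate controls were neutral control median for no effect and positive control median for full effect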
# 3T3 cytotox – cytotoxicity in mouse NIH/3T3 fibroblasts. cytotoxicity (signal decrease), % at 8.35 µM. actives 14% (n = 5,600). AID 651742. NIH/3T3 viability, CellTiter-Glo ATP luminescence, 90 h. shares compounds with T cruzi growth-1;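 active = mean signal decrease across replicates above about 35% based on untreated-well scatter, with enough replicates individually passing, limit read from the data; inconclusive = no rule stated though some were filed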;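 also: 0% = median of neutral control wells and 100% = median of positive control wells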
# 3T3 cytotox 2 – kills mouse NIH/3T3 fibroblasts; shares compounds with T cruzi growth-1; actives 56% (n = 5,600); inhibition, % at 24.9 µM; NIH/3T3 viability, CellTiter-Glo ATP luminescence, 90 h;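 active = mean loss of cell viability signal at or above a set limit, and enough replicates individually reaching it; inconclusive = meets only the mean limit or only the replicate share; inactive = meets neither condition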;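 also: 0% = median of neutral control wells and 100% = median of positive control wells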
# Starred values were filed as active, the others as inactive; ? = inconclusive; / = no result given.
SMILES,T cruzi growth-1,IDH1 mut inh,Pf Dd2 growth,KDM4C inh,T cruzi growth-2,T cruzi growth-3,3T3 cytotox,3T3 cytotox 2
COc1cccc(S(=O)(=O)N2CCCCN3[C@H](CO)[C@H](c4ccc(-c5cccnc5)cc4)[C@@H]3C2)c1,118*,/,13,-1,103*,66,-8,24
COc1ccc(S(=O)(=O)N(C)C[C@H]2Oc3ccc(NC(=O)Cc4cn(C)c5ccccc45)cc3C(=O)N([C@@H](C)CO)C[C@H]2C)cc1,99*,-6,6,1,108*,29,9,61*
CCOC(=O)N(C)C[C@H]1OCc2ccccc2-c2c(n(C)c3ccccc23)C(=O)N([C@H](C)CO)C[C@H]1C,-15,-6,-19,1,/,/,/,/
CC(=O)N1CC(=O)N2[C@H](CO)[C@H](c3ccc(-c4ccc(C#N)cc4)cc3)[C@H]2C1,/,/,16,-1,/,/,/,/
C/C=C/c1ccc([C@@H]2[C@H](C#N)N(C(=O)Cc3ccccn3)[C@H]2CO)cc1,91,/,-32,-1,/,/,/,/
CO[C@@H](CN(C)C(=O)Nc1ccc(C(F)(F)F)cc1)[C@@H](C)CN(Cc1ccccc1Cl)[C@@H](C)CO,72,-1,-51,0,/,/,/,/
N#C[C@H]1[C@@H](c2ccc(C#Cc3ccccc3F)cc2)[C@H](CO)N1C(=O)C1CCCC1,/,/,-66,-2,/,/,/,/
N#C[C@H]1[C@H](c2ccc(-c3cccc(F)c3)cc2)[C@H](CO)N1S(=O)(=O)c1cccc(F)c1,96*,/,-37,-2,108*,75,37*,57*
C[C@@H]1CCCCO[C@H](CN(C)Cc2ccc3c(c2)OCO3)[C@H](C)CN([C@@H](C)CO)C(=O)c2cc(N(C)C)ccc2O1,-5,-1,-18,/,/,/,/,/
N#C[C@@H]1[C@H](c2ccc(C#Cc3ccc(F)cc3)cc2)[C@@H](CO)N1C(=O)C1CC1,103*,/,-32,1,105*,108*,1,98*
C[C@@H]1CCCCO[C@@H](CN(C)C(=O)C2CCCCC2)[C@@H](C)CN([C@H](C)CO)C(=O)c2cc(NC(=O)Cc3ccccc3)ccc2O1,58,-3,-50,-1,/,/,/,/
COCC#Cc1ccc([C@@H]2[C@H](C#N)N(C(=O)c3cccnc3)[C@H]2CO)cc1,89,/,-28,0,/,/,/,/
C[C@@H]1CN([C@H](C)CO)C(=O)c2cc(NC(=O)Cc3cn(C)c4ccccc34)ccc2O[C@@H]1CN(C)Cc1ccccc1,20,0,-13,-2,/,/,/,/
O=C(NCCN1CCCCC1)[C@H]1N[C@H]2c3ccc(-c4ccc(F)cc4)c(=O)n3C[C@H]2[C@@H]1CO,3,/,-5,1,/,/,/,/
C[C@@H]1CCCCO[C@H](CN(C)C(=O)C2CCCCC2)[C@H](C)CN([C@@H](C)CO)C(=O)c2cc(NS(=O)(=O)c3ccc(Cl)cc3)ccc2O1,?,/,-41,0,?,86,17,95*
O=C(C[C@H]1CC[C@@H]2[C@H](COC[C@H](O)CN2C(=O)Nc2ccc(Cl)cc2)O1)NCCc1ccncc1,109*,/,10,0,91,83,10,25
CC(=O)Nc1ccc2c(c1)C(=O)N(C)[C@@H]1CC[C@@H](CC(=O)NCC3CCCCC3)O[C@H]1CO2,99*,/,16,7,10,29,2,-6
C[C@H](CO)N1C[C@H](C)[C@@H](CN(C)Cc2ccc(C(F)(F)F)cc2)Oc2ccc(NC(=O)c3ccncc3)cc2CC1=O,96*,1,-7,1,105*,33,14,59*
CO[C@@H]1CN(C)C(=O)c2cc(NC(=O)c3ccccc3F)ccc2OC[C@H](C)N(C(=O)c2ccccc2F)C[C@@H]1C,102*,0,-83*,1,76,-4,-8,40*
CN1C(=O)c2cc(NC(=O)c3ccc(F)cc3)ccc2OC[C@H]2O[C@@H](CC(=O)NCC3CCCCC3)CC[C@H]21,101*,/,-3,4,113*,61,39*,61*
Cc1cc(S(=O)(=O)NC2CCCCC2)ccc1OCC(=O)O,/,0,/,/,/,/,/,/
C[C@@H]1CN([C@@H](C)CO)C(=O)Cc2cc(NC(=O)CCCCCC(=O)Nc3ccccc3N)ccc2O[C@H]1CN(C)S(=O)(=O)c1ccc(Cl)cc1,-6,-5,-64,-1,/,/,/,/
C[C@@H]1CN([C@@H](C)CO)C(=O)c2cc(C#Cc3ccccc3F)cnc2O[C@@H]1CN(C)S(=O)(=O)c1ccccc1F,98*,-3,-61,-5,95*,80,56*,61*
CC(C)NC(=O)N1[C@H](C#N)[C@@H](c2ccc(C#CC3CCCC3)cc2)[C@@H]1CO,99*,/,-44,-2,106*,70,7,-21
COC(=O)C(CC#Cc1ccc2c(c1)[C@]1(C(=O)N2)[C@H](c2ccccc2OCCO)N2[C@H](c3ccccc3)[C@H](c3ccccc3)OC(=O)[C@H]2[C@@H]1C(=O)N1CCc2cc(OC)c(OC)cc2C1)C(=O)OC,/,1,/,/,/,/,/,/
SMILES,T cruzi growth-1,IDH1 mut inh,Pf Dd2 growth,KDM4C inh,T cruzi growth-2,T cruzi growth-3,3T3 cytotox,3T3 cytotox 2
C[C@H]1CCCCO[C@@H](CN(C)C(=O)Nc2ccc(F)cc2)[C@@H](C)CN([C@@H](C)CO)C(=O)c2cc(NS(=O)(=O)c3cccs3)ccc2O1,47,1,-57,-1,/,/,/,/
C[C@@H]1CN([C@H](C)CO)C(=O)c2cccc(NC(=O)CCCCCC(=O)Nc3ccccc3N)c2O[C@H]1CN(C)S(C)(=O)=O,/,0,2,0,/,/,/,/
OC[C@@H]1[C@@H](c2ccc(/C=C/c3ccccc3)cc2)[C@@H]2CN(Cc3ccncc3)CCCCN12,?,/,-2,2,99*,74,29,106*
O=C(C[C@H]1C[C@H]2c3cc(NS(=O)(=O)c4ccc(F)cc4)ccc3O[C@H]2[C@@H](CO)O1)NCc1ccc(Oc2ccccc2)cc1,119*,1,-52,-3,101*,77,20,20
COc1ccc2c3c([nH]c2c1)[C@@H](CO)N(C(=O)CC1CC1)CC31CCN(C(=O)c2ccccc2)CC1,/,/,-12,0,/,/,/,/
O=C(C[C@@H]1C=C[C@@H](NC(=O)c2cccc(F)c2)[C@H](CO)O1)NCCN1CCCC1,/,0,-7,0,/,/,/,/
C[C@H](CO)N1C[C@H](C)[C@H](CN(C)C(=O)Cc2ccccc2)OCCCC[C@H](C)Oc2ccc(NS(=O)(=O)c3cccs3)cc2C1=O,65,1,-36,0,/,/,/,/
N#Cc1c(NC(=O)COc2ccc(C(=O)Nc3cc(Cl)ccc3Cl)cc2)sc2c1CCC2,/,-1,/,/,/,/,/,/
C[C@H]1CN([C@@H](C)CO)C(=O)c2cc(C3=CCCC3)cnc2O[C@@H]1CN(C)C(=O)C1CCCCC1,55,-1,-40,3,/,/,/,/
